Results reported in publication PMC3354652 (Cancer Discovery, 2012).
“Also recorded” adds a separate entry of the source.

Assays:
RIP-Tag2 mice [1] = experiment: Liver metastasis; assay type: in vivo, mouse
RIP-Tag2 tumors [2] = experiment: Tumor vascularity; assay type: in vivo, mouse; details: for intratumoral hypoxia / tumor vascularity: RIP-Tag2 mice treated from age 14 to 17 weeks; for HIF-1α protein by western blot: RIP-Tag2 tumors
RIP-Tag2 tumors [3] = experiment: Tumor invasion; assay type: in vivo, mouse
Panc-1 tumors = experiment: Orthotopic Panc-1 pancreatic adenocarcinomas in nude mice; assay type: in vivo, mouse
[4] = test system: Snail1, N-cadherin, vimentin; experiment: Western blot of mesenchymal markers in RIP-Tag2 tumors; assay type: in vivo, mouse; details: for bands for Snail1, N-cadherin and vimentin in western blots: RIP-Tag2 tumors treated from age 14 to 15 weeks
Summary of the method: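 Tumors came from RIP-Tag2 mice treated from age 14 to 15 weeks with vehicle, anti-VEGF antibody, a kinase inhibitor, or a combination. Snail1, N-cadherin and vimentin were immunoblotted in tumor lysates. Bands were quantified by densitometry and expressed as fold over vehicle. Groups had 4-8 surviving mice. Groups were compared by Student's t test or ANOVA with Fisher's multiple-comparison test.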

RIP-Tag2 mice [5] = experiment: Survival of RIP-Tag2 mice; assay type: in vivo, mouse
RIP-Tag2 tumors [6] = experiment: Tumor size; assay type: in vivo, mouse; details: RIP-Tag2 mice treated from age 14 to 17 weeks
RIP-Tag2 tumors [7] = details: RIP-Tag2 mice; cited from earlier work
c-Met = c-Met mRNA, total c-Met and phospho-c-Met in RIP-Tag2 tumors; assay type: in vivo, mouse; details: RIP-Tag2 tumors treated from age 14 to 15 weeks
[8] = RIP-Tag2 mice treated from age 14 to 17 weeks
[9] = RIP-Tag2 mice age 14 to 17 weeks, vs corresponding group without PF-04217903
[10] = RIP-Tag2 mice treated from age 14 to 20 weeks
[11] = western blot, treated from age 14 to 15 weeks

With `C[C@@H](Oc1cc(-c2cnn(C3CCNCC3)c2)cnc1N)c1c(Cl)ccc(F)c1Cl` [PF-02341066, crizotinib] the “liver metastases found per mouse” value (RIP-Tag2 mice [1]; RIP-Tag2 mice treated for 3 weeks, vehicle average of 20 per mouse) was 4, the “mice with liver metastases visible microscopically” value (RIP-Tag2 mice [1]; [8]) was 3 of 4 and the “intratumoral hypoxia” value (RIP-Tag2 tumors [2]) was “did not change”. The “tumor vascularity” value (RIP-Tag2 tumors [2]) was “did not change” and the “tumor invasiveness: Invasion index and trapped acinar cells” value (RIP-Tag2 tumors [3]; [8]) was “reduced invasiveness”.

With `OCCn1cc(-c2cnc3nnn(Cc4ccc5ncccc5c4)c3n2)cn1` [PF-04217903] the “vascular pruning and intratumoral hypoxia” value (Panc-1 tumors; 3 weeks treatment) was “little effect”, the “average decrease in volume of metastases (metastatic tumor burden)” value (RIP-Tag2 mice [1]; [9]) was 78% and the “reduction in mean diameter of liver metastases when PF-04217903 was combined” value (RIP-Tag2 mice [1]; [9]) was 40%. The “mice with liver metastases visible microscopically” value (RIP-Tag2 mice [1]; [8]) was 1 of 7 and one of 7, the “tumor vascularity” value (RIP-Tag2 tumors [2]) was “no reduction in overall vascularity” and the “HIF-1α protein by western blot” value (RIP-Tag2 tumors [2]) was “not increased”. For the same molecule, the “bands for Snail1, N-cadherin and vimentin in western blots” value [4] was “weaker”.

For `COc1cc2nccc(Oc3ccc(NC(=O)C4(C(=O)Nc5ccc(F)cc5)CC4)cc3)c2cc1OC` [XL184, cabozantinib], the “mice surviving until the experiment ended at age 20 weeks” value (RIP-Tag2 mice [5]; RIP-Tag2 mice treated from 14 weeks of age) was “all”, the “overall survival versus vehicle or anti-VEGF antibody” value (RIP-Tag2 mice [5]; RIP-Tag2 mice treated from age 10 to 14 weeks) was “better overall survival” and the “survival at 20 weeks” value (RIP-Tag2 mice [5]; RIP-Tag2 mice, treatment beginning at age 14 weeks, n = 6) was 100%. For the same molecule, the liver micrometastases found (RIP-Tag2 mice [1]; RIP-Tag2 mice treated from age 10 to 14 weeks, 5 mice) was “none”, the “mice with liver metastases visible microscopically” value (RIP-Tag2 mice [1]; [8]) was “none were detected; also recorded: None of 5” and the “mice with small liver metastases” value (RIP-Tag2 mice [1]; [10]) was 5 of 6. For the same molecule, the “number of liver metastases per sectional area” value (RIP-Tag2 mice [1]; [10]) was 0.3 ± 0.2 metastases/mm^2, the “reduction in tumor vascularity” value (RIP-Tag2 tumors [2]; RIP-Tag2 mice, 3 weeks treatment) was 79% and the “bands for Snail1, N-cadherin and vimentin in western blots” value [4] was “less Snail1, N-cadherin, and vimentin”. For the same molecule, the “area density of trapped amylase-positive acinar cells in tumors” value (RIP-Tag2 tumors [3]; [8]) was 2.6 ± 0.4%, the “fewer amylase-positive (trapped acinar) cells than 14-week old onset controls” value (RIP-Tag2 tumors [3]; RIP-Tag2 mice treated from age 14 to 17 weeks, onset controls 4.8 ± 0.5%) was 46% and the “tumor shape and invasiveness” value (RIP-Tag2 tumors [3]; younger RIP-Tag2 mice treated from age 10 to 14 weeks) was “rounder and less invasive”. The “mean sectional area of tumors” value (RIP-Tag2 tumors [6]) was 0.7 ± 0.1 mm^2.

In the case of `COc1cc2c(Oc3ccc(NC(=O)C4(C(=O)Nc5ccc(F)cc5)CC4)cc3F)ccnc2cc1OCCCN1CCOCC1` [XL880, foretinib], the “invasion and tumor cells in the liver” value (RIP-Tag2 tumors [7]) is listed as “decreases invasion and the appearance of tumor cells in the liver” and the “tumor growth” value (RIP-Tag2 tumors [7]) is listed as “slows tumor growth”.

In the case of `CCN(CC)CCNC(=O)c1c(C)[nH]c(/C=C2\C(=O)Nc3ccc(F)cc32)c1C` [sunitinib], the “survival during the 3-week treatment” value (RIP-Tag2 mice [5]; RIP-Tag2 mice, age 14 to 17 weeks, vehicle 42%) is reported as 80%, the “intratumoral hypoxia assessed by pimonidazole staining” value (Panc-1 tumors; 3 weeks treatment) is reported as “doubling” and the “invasiveness reflected by intratumoral acinar cells stained for amylase” value (Panc-1 tumors; 3 weeks treatment) is reported as “exaggerated”. For the same molecule, the “reduction in tumor vascularity” value (Panc-1 tumors; 3 weeks treatment) was 75%, the “tumor growth by bioluminescence imaging” value (Panc-1 tumors; 3 weeks treatment) was “grew slower” and the “mice with micrometastases in the liver” value (Panc-1 tumors; early stage) was 4 of 6. For the same molecule, the “number of liver metastases per sectional area” value (RIP-Tag2 mice [1]; 17-week old RIP-Tag2 mice treated for 3 weeks) was 1.3 ± 1.2 metastases/mm^2, the “number of liver metastases compared to the 17-week old vehicle group” value (RIP-Tag2 mice [1]; [8]) was “twice” and the “size of liver metastases compared to vehicle group” value (RIP-Tag2 mice [1]; [8]) was 4 times. The “mean diameter of liver metastases” value (RIP-Tag2 mice [1]; RIP-Tag2 mice treated from age 14 to 17 weeks, vehicle 90 ± 9 μm) was 369 ± 267 μm, the “c-Met mRNA expression, fold the control value” (c-Met) was 6 fold and the “intratumoral hypoxia” value (RIP-Tag2 tumors [2]) was “greater hypoxia”. For the same molecule, the “tumor vascularity” value (RIP-Tag2 tumors [2]) was “fewer blood vessels”, the “HIF-1α protein by western blot” value (RIP-Tag2 tumors [2]) was “greater” and the “N-cadherin densitometry value, times greater than vehicle” value [4, 11] was 10 times. For the same molecule, the “Snail1 densitometry value, times greater than vehicle” value [4, 11] was 3 times, the “vimentin densitometry value, times greater than vehicle” value [4, 11] was 5 times and the “tumor invasiveness: Invasion index and trapped acinar cells” value (RIP-Tag2 tumors [3]; [8]) was “significantly greater”. The “mean sectional area of tumors” value (RIP-Tag2 tumors [6]) was 3.7 ± 0.8 mm^2 and the “sectional area of tumors, less than age-matched vehicle controls” value (RIP-Tag2 tumors [6]) was 78%.
